Measurements pooled from the literature.
Protocols differ between the studies behind these lines.
Target: Serine/threonine-protein kinase LATS2 (LATS2, Homo sapiens, UniProt Q9NRM7)
One construct used (Q9NRM7 1-1088): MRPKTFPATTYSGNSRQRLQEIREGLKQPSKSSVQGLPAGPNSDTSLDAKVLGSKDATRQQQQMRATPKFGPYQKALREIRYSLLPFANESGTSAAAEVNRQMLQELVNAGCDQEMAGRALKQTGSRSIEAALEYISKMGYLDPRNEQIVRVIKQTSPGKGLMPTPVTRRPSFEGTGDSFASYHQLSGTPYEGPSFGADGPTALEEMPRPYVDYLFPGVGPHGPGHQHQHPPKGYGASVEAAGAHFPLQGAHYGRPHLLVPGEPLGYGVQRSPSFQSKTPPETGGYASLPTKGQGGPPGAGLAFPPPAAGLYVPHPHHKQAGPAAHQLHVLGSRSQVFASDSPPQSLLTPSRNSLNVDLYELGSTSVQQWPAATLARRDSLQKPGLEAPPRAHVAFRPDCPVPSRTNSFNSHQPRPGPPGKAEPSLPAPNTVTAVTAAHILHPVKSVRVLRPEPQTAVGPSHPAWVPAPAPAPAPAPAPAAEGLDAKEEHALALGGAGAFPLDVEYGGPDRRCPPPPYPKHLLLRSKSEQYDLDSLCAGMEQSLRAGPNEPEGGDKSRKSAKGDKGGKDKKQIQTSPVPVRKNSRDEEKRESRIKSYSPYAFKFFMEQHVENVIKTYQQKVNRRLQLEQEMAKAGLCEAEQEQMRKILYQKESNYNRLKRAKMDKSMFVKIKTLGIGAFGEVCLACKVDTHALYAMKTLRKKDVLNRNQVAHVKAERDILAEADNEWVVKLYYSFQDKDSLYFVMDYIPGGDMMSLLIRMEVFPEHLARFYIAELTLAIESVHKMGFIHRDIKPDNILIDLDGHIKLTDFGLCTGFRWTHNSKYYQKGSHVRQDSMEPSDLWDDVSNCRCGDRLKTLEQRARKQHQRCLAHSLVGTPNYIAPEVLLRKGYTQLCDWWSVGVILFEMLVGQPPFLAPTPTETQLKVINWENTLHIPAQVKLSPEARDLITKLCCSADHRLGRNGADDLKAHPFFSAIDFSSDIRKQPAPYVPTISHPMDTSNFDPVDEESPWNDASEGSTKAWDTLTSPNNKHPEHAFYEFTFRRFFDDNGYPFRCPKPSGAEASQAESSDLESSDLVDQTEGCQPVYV

O=C(c1ccc(Nc2nccc(-c3cc4ccccc4s3)n2)cc1)N1CCC(N2CCCC2)CC1
remaining binding (binding; competition with immobilised ligand; 1 µM): 72%

COc1cnc(Nc2cccc(S(N)(=O)=O)c2)nc1N1CCN(c2ccccc2)CC1
remaining binding (binding; competition with immobilised ligand; 1 µM): 74%

O=C(c1ccc(Nc2ncc(Cl)c(-c3cc4ccccc4s3)n2)cc1)N1CCC(N2CCCC2)CC1
remaining binding (binding; competition with immobilised ligand; 1 µM): 15%

CCN1CCN(Cc2ccc(C(=O)Nc3ccc(C)c(Oc4ccc5c(c4)CC(=O)N5)c3)cc2C(F)(F)F)CC1
remaining binding (binding; competition with immobilised ligand; 1 µM): 100%

C[C@H]1CCN(c2nccc(-c3cnn4ncccc34)n2)C1
remaining binding (binding; 1 µM): 83%

CCCCN(CCCC)C(=O)CN1C[C@@H](c2cc(OC)c3c(c2)OCO3)[C@H](C(=O)O)[C@H]1CC(C)(C)CCC
remaining binding (cell-free assay; competition with immobilised ligand; 1 µM): 100%

CN(C)c1ncc(F)c(-c2cnn3ncccc23)n1
remaining binding (binding; 1 µM): 72%

Cc1nc(C2CCN(C(=O)c3ccc(OC(F)(F)F)cc3N)CC2)c2ncc(N3CCN(C)CC3)cc2n1
remaining binding (cell-free assay; competition with immobilised ligand; 1 µM): 100%

Nc1ncc2c(n1)-c1c([nH]c3ccc(C#CC4CC4)cc13)CCCC2
remaining binding (binding; competition with immobilised ligand; 1 µM): 91%

COc1cnc(Nc2cccc(S(N)(=O)=O)c2)nc1N1CCN(c2ccccc2)C(=O)C1
remaining binding (binding; competition with immobilised ligand; 1 µM): 100%

Cc1cnc(Nc2ccc(C(=O)N3CCC(N4CCCC4)CC3)cc2)nc1-c1cc2ccccc2s1
remaining binding (binding; competition with immobilised ligand; 1 µM): 44%

O=C(NCC1CCOCC1)c1n[nH]cc1NC(=O)c1c(F)cccc1F
remaining binding (binding; competition with immobilised ligand; 1 µM): 87%

Cc1nccc(COC(=O)N2C[C@@H]3[C@@H](CNC(=O)c4ccc5[nH]nnc5c4)[C@@H]3C2)n1
remaining binding (cell-free assay; competition with immobilised ligand; 1 µM): 97%

CN(C)c1nccc(-c2cnn3ncccc23)n1
remaining binding (binding; 1 µM): 64%

C[C@H](c1ccc(F)cc1)N(Cc1cccc(C(=O)O)c1)C(=O)c1cnc2ccccc2c1
remaining binding (cell-free assay; competition with immobilised ligand; 1 µM): 64%

COc1ccnn2ncc(-c3ccnc(N(C)C)n3)c12
remaining binding (binding; 1 µM): 100%

Cn1nc(C(=O)NCc2ccc(C(=O)O)cc2)cc1-c1ccc2[nH]ccc2c1
remaining binding (cell-free assay; competition with immobilised ligand; 0.1 µM): 100%

F[C@@H]1CCN(c2nccc(-c3cnn4ncccc34)n2)C1
remaining binding (binding; 1 µM): 100%

NS(=O)(=O)c1cc(NC(=O)Cc2ccccc2)ccc1Oc1cccc(Cl)c1
remaining binding (cell-free assay; competition with immobilised ligand; 1 µM): 94%

N[C@H]1CCN(c2nccc(-c3cnn4ncccc34)n2)C1
remaining binding (binding; 1 µM): 74%
